ChEMBL document CHEMBL1128454, “Cyclization-activated prodrugs: N-(substituted 2-hydroxyphenyl and 2-hydroxypropyl)carbamates based on ring-opened derivatives of active benzoxazolones and oxazolidinones as mutual prodrugs of acetaminophen” (J Med Chem, 1995)

Tests used:
[1] = Compound was evaluated for pKa; type: physicochemical
Outline: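 Apparent kinetic pKa obtained by fitting the pH-rate profile (log kobsd vs pH, UV-monitored hydrolysis in NaOH and carbonate, borax, Tris or phosphate buffers) to a rate law combining the pH-independent constant with the acid dissociation constant of the prodrug hydroxyl.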

[2] = Compound was evaluated for its hydrolysis half life obtained from the relation Kobs was measured in a pH 7.4 phosphate buffer at 37 degree C (micro = 0.5 M ).; type: ADME; conditions: for half-life: phosphate buffer
Outline: (§1)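 Prodrug hydrolysed in pH 7.40 phosphate buffer at 37 °C (some runs at 25 °C) and monitored by UV spectrophotometry until product formation, about 10 half-lives. First-order kobsd from ln(OD) vs time, with pH checked before and after. Half-life taken as 0.693/kobsd.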

[3] = Compound was evaluated for its rate constant (Kp) which are average values of Kobs measured in the pH range 10-11 at 25 degree C (micro = 0.5 M ).; type: ADME
Outline: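 Spectrophotometric hydrolysis in aqueous NaOH or carbonate/borax buffers, 25 °C, ionic strength 0.5 M. kp is the average of kobsd values measured over pH 10-11 (the pH-independent plateau). kobsd came from first-order ln(OD) vs time plots. Error in each rate constant about ±3%.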

[4] = its hydrolysis half life in human plasma (pH 7.4); type: ADME, organism-based
Outline: (§2)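 Prodrug in acetonitrile or dioxane added to 0.05 M phosphate buffer pH 7.40 containing 80% human or rat plasma, about 0.04 mg/mL initial, at 37 or 25 °C. Aliquots quenched and deproteinized with 0.05 M methanolic HCl, centrifuged, then analysed by reversed-phase HPLC with diode-array detection. First-order constants from ln plots of drug or prodrug concentration vs time.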

[5] = its hydrolysis half life in rat plasma (pH 7.4); type: ADME, organism-based; outline: as §2
[6] = its hydrolysis half life in phosphate buffer (pH 7.4); type: ADME; outline: as §1
[7] = its bimolecular rate constant (KOH) at 25 degree C (m = 0.5); type: ADME
Outline: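 Hydrolysis followed by UV spectrophotometry in aqueous NaOH or buffer (carbonate, borax, Tris, phosphate) at 25 °C, ionic strength 0.5 M. Second-order constant kOH taken from the linear plot of kobsd vs [OH-] over the pH-dependent region. kobsd came from ln(OD) vs time plots. pH in the cell was read before and after reaction.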

pKa [1] | half-life [2] [min] | Kp [3] [s⁻¹] | Structure (SMILES) | also measured
10.2 | 0.37 | 0.0976 | COc1ccc(OC(=O)Nc2cc(Cl)ccc2O)cc1 | –
– | – | – | CC(=O)Nc1ccc(OC(=O)NCC(O)COc2cc(C)cc(C)c2)cc1 (configuration not stated) | half-life [6]: 416 min; half-life ([4]; read-out: T1/2): 45 min; half-life ([5]; read-out: T1/2): 62 min
8.97 | 0.0518 | 0.7 | O=C(Nc1cc(Cl)ccc1O)Oc1cccc(C(F)(F)F)c1 | –
14.2 | – | 5.93e-06 | CC#CCOC(=O)Nc1cc(Cl)ccc1O | –
13.6 | – | 0.00025 | C#CCOC(=O)Nc1cc(Cl)ccc1O | T1/2 ([2]; buffer): 108 min
– | – | – | CNC(=O)Oc1ccc(NC(C)=O)cc1 | KOH [7]: 11.5 M⁻¹ s⁻¹
9.49 | 0.233 | 0.0221 | CC(=O)Nc1ccc(OC(=O)Nc2cc(C(=O)c3ccccc3)ccc2O)cc1 | half-life [6]: 0.233 min; half-life ([4]; read-out: T1/2): 10.2 min; half-life ([5]; read-out: T1/2): 2.9 min
10 | 0.2 | 0.169 | O=C(Nc1cc(Cl)ccc1O)Oc1ccccc1 | –
9.8 | 0.187 | 0.184 | CC(C)(C)OC(=O)Nc1ccc(OC(=O)Nc2cc(Cl)ccc2O)cc1 | –
15.5 | 105000 | 1.05e-06 | COC(=O)Nc1cc(Cl)ccc1O | –
– | – | – | COc1ccccc1OCC(O)CNC(=O)Oc1ccc(NC(C)=O)cc1 (configuration not stated) | half-life [6]: 371 min; KOH [7]: 10.5 M⁻¹ s⁻¹; half-life ([4]; read-out: T1/2): 59 min; half-life ([5]; read-out: T1/2): 58 min
9.49 | 0.0965 | 0.119 | CC(=O)Nc1ccc(OC(=O)Nc2ccc(C(=O)c3ccccc3)cc2O)cc1 | half-life [6]: 0.097 min; half-life [4]: 1 min; half-life [5]: 0.233 min
– | – | – | COc1ccccc1OCC(CNC(=O)Oc1ccc(NC(C)=O)cc1)OC (configuration not stated) | half-life [6]: 502 min; half-life ([4]; read-out: T1/2): 134 min; half-life ([5]; read-out: T1/2): 153 min
12.4 | 2.58 | 0.014 | O=C(Nc1cc(Cl)ccc1O)OCC(F)(F)F | –
16 | 418000 | 8.63e-07 | CCOC(=O)Nc1cc(Cl)ccc1O | –
9.02 | 0.0634 | 0.503 | O=C(Nc1cc(Cl)ccc1O)Oc1cccc(Cl)c1 | –
13.2 | 42.5 | 0.000806 | O=C(Nc1cc(Cl)ccc1O)OCC(Cl)Cl | half-life ([4]; read-out: T1/2): 105 min; half-life ([5]; read-out: T1/2): 53.8 min
14.3 | – | 2.75e-06 | O=C(Nc1cc(Cl)ccc1O)OCCCl | –
9.49 | 0.118 | 0.205 | CC(=O)Nc1ccc(OC(=O)Nc2cc(Cl)ccc2O)cc1 | half-life [6]: 0.118 min; half-life [4]: 1.1 min; half-life [5]: 0.833 min
– | – | – | COc1ccc(Cl)cc1NC(=O)Oc1ccc(NC(C)=O)cc1 | KOH [7]: 510 M⁻¹ s⁻¹
9.38 | 0.125 | 0.279 | CC(=O)Nc1cccc(OC(=O)Nc2cc(Cl)ccc2O)c1 | –
10.4 | 0.383 | 0.0806 | Cl.Nc1ccc(OC(=O)Nc2cc(Cl)ccc2O)cc1 | –

Structure (SMILES) | pKa [1] | half-life [2] [min] | Kp [3] [s⁻¹] | also measured
O=C(Nc1cc(Cl)ccc1O)OCC(Cl)(Cl)Cl | 12.7 | 276000 | 1.14 | half-life ([4]; read-out: T1/2): 10.1 min; half-life ([5]; read-out: T1/2): 7.5 min
